ChEMBL document CHEMBL1131131, “Structure-based design of beta-lactamase inhibitors. 2. Synthesis and evaluation of bridged sulfactams and oxamazins” (J Med Chem, 1998)
Values after ≈ are worked out from the molar mass of the structure shown.

Test system: Citrobacter freundii
Assay: Minimum inhibitory concentration against the strain Citrobacter freundii 1982 that produce the beta-lactamases
Format: functional
How it was run: (§1)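 Agar dilution on Mueller-Hinton agar with twofold serial dilutions of the compound or combination. About 10⁴ organisms were spotted with a multipoint inoculator. Plates were incubated for 18 h at 35 °C. MIC was taken as the lowest concentration preventing visible growth.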

Row | Structure (SMILES) | MIC
1 | NC(=O)c1ccc(NC(=O)N2CCC3C2C(=O)N3OS(=O)(=O)[O-])cc1.[Na+] (stereo not given) | 1 µg/mL
2 | CC(C)(C)OC(=O)N1CCC2C1C(=O)N2OCC(=O)OCc1ccccc1 (stereo not given) | > 16 µg/mL
3 | CC(C)(C)OC(=O)N1CCC2C1C(=O)N2OS(=O)(=O)[O-].[Na+] (stereo not given) | 4 µg/mL
4 | NC(=O)c1ccc(NC(=O)N2CC[C@@H]3[C@H]2C(=O)N3S(=O)(=O)O)cc1 | 0.25 µg/mL (≈ 0.706 µM)

Test system: not listed separately
Assay: Kinetic parameter was determined

Row | Structure (SMILES) | Koff | Kon | Ks
5 | CC(C)(C)OC(=O)N1CCC2C1C(=O)N2OS(=O)(=O)[O-].[Na+] (stereo not given) | 0.12 s⁻¹ | 20 s⁻¹ | 600 µM
6 | CC(C)(C)OC(=O)N1CC[C@@H]2[C@H]1C(=O)N2S(=O)(=O)O | < 8e-07 s⁻¹ | 12.5 s⁻¹ | 127 µM

Test system: Pseudomonas aeruginosa
Assay: Minimum inhibitory concentration against the strains of Pseudomonas aeruginosa that produce the beta-lactamases
Format: functional
How it was run: as §1

Row | Structure (SMILES) | MIC
7 | NC(=O)c1ccc(NC(=O)N2CC[C@@H]3[C@H]2C(=O)N3S(=O)(=O)O)cc1 | 4 µg/mL (≈ 11.3 µM)
8 | CC(C)(C)OC(=O)N1CC[C@@H]2[C@H]1C(=O)N2S(=O)(=O)O | 8 µg/mL (≈ 27.4 µM)

Further lines, results first:

Row | MIC | Structure (SMILES)
9 | 128 µg/mL | NC(=O)c1ccc(NC(=O)N2CCC3C2C(=O)N3OS(=O)(=O)[O-])cc1.[Na+] (stereo not given)
10 | > 16 µg/mL | CC(C)(C)OC(=O)N1CCC2C1C(=O)N2OCC(=O)OCc1ccccc1 (stereo not given)
11 | 32 µg/mL | CC(C)(C)OC(=O)N1CCC2C1C(=O)N2OS(=O)(=O)[O-].[Na+] (stereo not given)

Test system: Escherichia coli
Assay: Minimum inhibitory concentration against the strains of Escherichia coli that produce the beta-lactamases
Format: functional
How it was run: as §1

Row | Structure (SMILES) | MIC
12 | NC(=O)c1ccc(NC(=O)N2CC[C@@H]3[C@H]2C(=O)N3S(=O)(=O)O)cc1 | 16 µg/mL (≈ 45.2 µM)
13 | CC(C)(C)OC(=O)N1CC[C@@H]2[C@H]1C(=O)N2S(=O)(=O)O | 16 µg/mL (≈ 54.7 µM)

Other lines, results leading:

Row | MIC | Structure (SMILES)
14 | 8 µg/mL | NC(=O)c1ccc(NC(=O)N2CCC3C2C(=O)N3OS(=O)(=O)[O-])cc1.[Na+] (stereo not given)
15 | > 16 µg/mL | CC(C)(C)OC(=O)N1CCC2C1C(=O)N2OCC(=O)OCc1ccccc1 (stereo not given)
16 | 4 µg/mL | CC(C)(C)OC(=O)N1CCC2C1C(=O)N2OS(=O)(=O)[O-].[Na+] (stereo not given)
